Active and inactive are the calls of the source. The calls are words filed in the database; no cut-off is given here.
Experiments:
[1] = biological target: Phosphatidylinositol 4,5-bisphosphate 3-kinase catalytic subunit delta isoform (Homo sapiens) (UniProt O00329); test: Inhibition of PI3Kdelta (unknown origin) transfected in human Rh30 cells assessed as reduction in AKT phosphorylation at Thr308 residue at 10XIC50 by western blot analysis; format: cell-based
Outline: (§1)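 Rh30 cells ectopically expressing membrane-anchored, N-terminally myristoylated, constitutively active p110α, β, γ or δ. Akt phosphorylation assessed by Western blot; lysates made in RIPA buffer, equal protein heated at 95 °C for 10 min in SDS loading buffer.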

[2] = Metabolic stability in human hepatocytes assessed as half life; format: ADME, cell-based, Hepatocyte
[3] = biological target: T1, Phosphatidylinositol 4,5-bisphosphate 3-kinase catalytic subunit alpha isoform (Homo sapiens, UniProt P42336); test: Inhibition of PI3Kalpha in human U87MG cells assessed as reduction in rhIGF1-stimulated AKT phosphorylation at Thr308 treated for 1 hr followed by incubation with IGF1 for 10 mins by western blot analysis; format: cell-based; details: U-87 MG, dose 0.01-1 µM, time 70.0 min
T1 sequence (P42336 whole entry, canonical isoform): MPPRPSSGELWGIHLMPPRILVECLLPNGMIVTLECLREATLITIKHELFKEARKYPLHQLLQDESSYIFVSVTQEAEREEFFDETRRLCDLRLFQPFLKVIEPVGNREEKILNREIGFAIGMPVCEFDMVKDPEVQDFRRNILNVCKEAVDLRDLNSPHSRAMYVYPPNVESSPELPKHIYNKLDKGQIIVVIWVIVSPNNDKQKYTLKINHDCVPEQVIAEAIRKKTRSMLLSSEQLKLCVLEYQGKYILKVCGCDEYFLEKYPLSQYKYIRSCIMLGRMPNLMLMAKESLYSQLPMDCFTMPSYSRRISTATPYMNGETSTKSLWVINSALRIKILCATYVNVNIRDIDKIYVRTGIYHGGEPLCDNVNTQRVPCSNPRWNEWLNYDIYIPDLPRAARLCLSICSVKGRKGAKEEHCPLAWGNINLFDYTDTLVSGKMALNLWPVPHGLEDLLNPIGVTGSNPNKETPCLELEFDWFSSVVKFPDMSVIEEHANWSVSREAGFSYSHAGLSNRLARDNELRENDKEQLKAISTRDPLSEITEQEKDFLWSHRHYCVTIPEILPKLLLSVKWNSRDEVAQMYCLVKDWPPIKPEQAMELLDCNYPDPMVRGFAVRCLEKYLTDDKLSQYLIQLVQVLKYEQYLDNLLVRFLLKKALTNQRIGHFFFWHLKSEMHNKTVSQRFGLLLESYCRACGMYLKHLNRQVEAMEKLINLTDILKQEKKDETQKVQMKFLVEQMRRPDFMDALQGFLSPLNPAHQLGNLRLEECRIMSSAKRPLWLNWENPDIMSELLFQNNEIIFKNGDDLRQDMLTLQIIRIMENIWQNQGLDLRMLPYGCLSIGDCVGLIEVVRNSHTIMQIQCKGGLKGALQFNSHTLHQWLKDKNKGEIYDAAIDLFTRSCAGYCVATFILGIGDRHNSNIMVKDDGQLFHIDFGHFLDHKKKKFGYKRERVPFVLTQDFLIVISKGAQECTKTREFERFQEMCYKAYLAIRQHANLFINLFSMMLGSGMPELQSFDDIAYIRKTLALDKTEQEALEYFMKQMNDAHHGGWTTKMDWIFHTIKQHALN
Outline: (§2)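 U87MG or Rh30 cells held 24 h in serum-free medium, exposed to compound for 1 h, then stimulated with 50 ng/ml IGF-I for 10 min. Lysates blotted for Akt, pAkt T308 and pAkt S473.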

[4] = biological target: T1, Phosphatidylinositol 4,5-bisphosphate 3-kinase catalytic subunit alpha isoform; test: Inhibition of PI3Kalpha in human Rh30 cells assessed as reduction in rhIGF1-stimulated AKT phosphorylation at Thr308 treated for 1 hr followed by incubation with IGF1 for 10 mins by western blot analysis; format: cell-based; details: dose 0.01-1 µM, time 70.0 min; outline: as §2
[5] = Metabolic stability in rat hepatocytes assessed as intrinsic clearance; format: ADME, cell-based, Hepatocyte; details: read-out: CLH
[6] = Toxicity in BALB/cA nude mouse xenografted with human SK-OV-3 cells assessed as blood glucose level at 5 to 20 mg/kg, po administered once a day for 18 days by glucose meter analysis; format: organism-based; details: in vivo, 432 h, dose 5-20 mg/kg/day, time 18 day
Outline: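 Female BALB/cA nude mice, 4–5 weeks old, carried s.c. SKOV-3 xenograft fragments. They were dosed orally once daily for 18 days with vehicle or compound, then fasted 6 h and given glucose orally at 2 g/kg. Blood was sampled at set times up to 2 h, and glucose was measured with a blood glucose meter.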

[7] = organism: Homo sapiens; test: Selectivity index, ratio of IC50 for human PI3K p110beta/p85alpha to IC50 for human PI3Kalpha by HTRF assay
Outline: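 The PI3K isoforms were assayed with an HTRF kit. Each enzyme was incubated in assay buffer containing 10 μM PIP2, and the reaction was started with ATP and run 30 min at room temperature. Stop solution and detection mix were then added and light emission was read. IC50 values were averages of at least 3 separate determinations, and each index is the ratio of IC50 values.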

[8] = system: LoVo; test: Antiproliferative activity against human LoVo cells assessed as reduction in cell viability after 72 hrs by sulforhodamine B assay; format: functional, cell-based
Outline: (§3)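 SRB assay. Exponentially growing cells seeded at 3000–5000/well, compounds added serially diluted after 24 h, cultured 72 h. Cells fixed with 10% TCA, stained with SRB, dye dissolved in 10 mM Tris-HCl, absorbance read at 560 nm. Inhibition = (ODcontrol − ODtreated)/ODcontrol × 100%. IC50 is the mean of at least three independent tests.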

[9] = biological target: Serine/threonine-protein kinase mTOR (Homo sapiens, UniProt P42345); test: Inhibition of human full length recombinant mTOR in presence of [gamma33P-ATP] by radiometric scintillation counting analysis
[10] = Oral bioavailability in rat at 10 mg/kg; format: ADME, organism-based; details: in vivo
Outline: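 Male rats were dosed orally at 10 mg/kg, with a parallel i.v. arm at 5 mg/kg. Plasma PK parameters were derived, including Cmax, Tmax, T1/2 and AUC0-∞, with oral bioavailability (F) reported against the i.v. arm.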

[11] = Metabolic stability in Beagle dog hepatocytes assessed as intrinsic clearance; format: ADME, cell-based, Canis lupus familiaris, Hepatocyte; details: read-out: CLH
[12] = system: Mus musculus; test: In vivo inhibition of PI3Kalpha in BALB/cA nude mouse xenografted with human SK-OV-3 cells assessed as reduction in AKT phosphorylation at Ser473 residue in tumor at 5 mg/kg, po measured after 2 hrs by Western blot analysis; format: functional, organism-based
Outline: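 Nude mice carrying SKOV-3 xenografts of 200 mm³ got a single oral 5 mg/kg dose. Tumors were collected at 0, 2, 4 or 8 h, homogenized, and pAkt S473 probed by Western blot.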

[13] = system: ZR-75-1; test: Antiproliferative activity against human ZR-75-1 cells assessed as reduction in cell viability after 72 hrs by sulforhodamine B assay; format: functional, cell-based; details: ZR-75-1, 72 h; outline: as §3
[14] = AUC (0 to infinity) in rat at 10 mg/kg, po; format: ADME, organism-based; set-up: route oral, time infinity, dose 10 mg/kg; details: in vivo
Outline: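 Male rats dosed orally at 10 mg/kg; plasma exposure followed to give AUC0-∞ (i.v. arm at 5 mg/kg run alongside).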

[15] = biological target: Phosphatidylinositol 4,5-bisphosphate 3-kinase catalytic subunit delta isoform (Homo sapiens) (UniProt O00329); test: Inhibition of PI3Kdelta (unknown origin) transfected in human Rh30 cells assessed as reduction in AKT phosphorylation at Ser473 residue at 10XIC50 by western blot analysis; format: cell-based; outline: as §1
[16] = Metabolic stability in Beagle dog hepatocytes assessed as half life; format: ADME, cell-based, Canis lupus familiaris, Hepatocyte
[17] = system: PC-3; test: Antiproliferative activity against human PC-3 cells assessed as reduction in cell viability after 72 hrs by sulforhodamine B assay; format: functional, cell-based; details: PC-3, 72 h; outline: as §3
[18] = biological target: RAF proto-oncogene serine/threonine-protein kinase (Homo sapiens, UniProt P04049, Y340D/Y341D); test: Inhibition of human recombinant c-Raf Y340D/Y341D mutant (306 to end residues) using inactive MEK1 as substrate incubated for 40 mins in presence of [gamma33P-ATP] by radiometric scintillation counting analysis
Sequence of RAF proto-oncogene serine/threonine-protein kinase (P04049 whole entry Y340D/Y341D): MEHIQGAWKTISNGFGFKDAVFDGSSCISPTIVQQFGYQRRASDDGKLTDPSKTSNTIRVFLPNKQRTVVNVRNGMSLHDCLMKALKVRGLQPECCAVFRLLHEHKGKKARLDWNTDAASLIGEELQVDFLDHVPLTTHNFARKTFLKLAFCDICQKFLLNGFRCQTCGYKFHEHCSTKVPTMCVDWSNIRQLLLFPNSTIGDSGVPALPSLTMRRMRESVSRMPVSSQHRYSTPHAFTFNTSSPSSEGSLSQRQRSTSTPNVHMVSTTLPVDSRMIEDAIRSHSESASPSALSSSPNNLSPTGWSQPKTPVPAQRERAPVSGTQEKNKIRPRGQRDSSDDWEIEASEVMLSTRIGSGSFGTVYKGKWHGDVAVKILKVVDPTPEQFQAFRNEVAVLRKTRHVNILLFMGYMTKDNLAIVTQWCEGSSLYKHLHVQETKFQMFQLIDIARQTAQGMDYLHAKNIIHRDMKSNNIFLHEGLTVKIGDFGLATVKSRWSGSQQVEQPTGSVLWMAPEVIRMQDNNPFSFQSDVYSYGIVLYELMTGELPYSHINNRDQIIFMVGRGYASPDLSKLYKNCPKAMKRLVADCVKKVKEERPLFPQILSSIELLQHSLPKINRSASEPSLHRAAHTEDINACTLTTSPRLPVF

[19] = Metabolic stability in mouse hepatocytes assessed as intrinsic clearance; format: ADME, cell-based, Hepatocyte; details: read-out: CLH
[20] = Metabolic stability in mouse hepatocytes assessed as half life; format: ADME, cell-based, Hepatocyte
[21] = Inhibition of human PI3Kgamma R459Q mutant using PIP2 as substrate in presence of ATP measured after 30 mins by HTRF assay
[22] = biological target: Phosphatidylinositol 4,5-bisphosphate 3-kinase catalytic subunit gamma isoform (Homo sapiens) (UniProt P48736); test: Inhibition of PI3Kgamma (unknown origin) transfected in human Rh30 cells assessed as reduction in AKT phosphorylation at Ser473 residue at 10XIC50 by western blot analysis; format: cell-based; outline: as §1
Sequence of Phosphatidylinositol 4,5-bisphosphate 3-kinase catalytic subunit gamma isoform (Homo sapiens) (P48736 whole entry, looked up, canonical isoform): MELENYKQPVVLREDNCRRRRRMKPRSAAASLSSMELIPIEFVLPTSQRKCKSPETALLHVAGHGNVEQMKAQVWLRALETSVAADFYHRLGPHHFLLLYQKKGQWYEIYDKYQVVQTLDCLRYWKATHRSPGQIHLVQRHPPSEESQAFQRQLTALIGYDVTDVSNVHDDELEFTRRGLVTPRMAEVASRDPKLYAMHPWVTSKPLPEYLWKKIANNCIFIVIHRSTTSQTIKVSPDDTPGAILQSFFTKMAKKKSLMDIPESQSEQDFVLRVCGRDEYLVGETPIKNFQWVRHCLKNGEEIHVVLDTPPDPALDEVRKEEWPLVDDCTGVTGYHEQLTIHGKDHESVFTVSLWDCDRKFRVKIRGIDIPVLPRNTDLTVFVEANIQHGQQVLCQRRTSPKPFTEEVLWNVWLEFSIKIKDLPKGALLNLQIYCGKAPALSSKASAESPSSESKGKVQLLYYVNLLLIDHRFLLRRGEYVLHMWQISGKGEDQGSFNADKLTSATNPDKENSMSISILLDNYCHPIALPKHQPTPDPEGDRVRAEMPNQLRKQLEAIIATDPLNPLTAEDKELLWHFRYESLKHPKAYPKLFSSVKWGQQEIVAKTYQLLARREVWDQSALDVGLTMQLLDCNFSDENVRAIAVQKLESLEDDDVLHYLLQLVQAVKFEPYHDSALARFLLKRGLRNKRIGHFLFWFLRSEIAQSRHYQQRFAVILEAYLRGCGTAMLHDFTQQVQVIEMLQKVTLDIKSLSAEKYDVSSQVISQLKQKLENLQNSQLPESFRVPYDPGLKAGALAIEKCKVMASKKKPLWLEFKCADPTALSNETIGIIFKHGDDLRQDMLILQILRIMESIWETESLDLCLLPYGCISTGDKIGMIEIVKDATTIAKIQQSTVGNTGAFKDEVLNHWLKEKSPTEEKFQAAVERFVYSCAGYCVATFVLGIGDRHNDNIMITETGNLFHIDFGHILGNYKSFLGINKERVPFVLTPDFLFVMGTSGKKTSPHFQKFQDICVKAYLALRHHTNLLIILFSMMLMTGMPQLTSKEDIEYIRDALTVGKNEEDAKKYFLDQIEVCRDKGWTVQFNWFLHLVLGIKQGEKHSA

[23] = biological target: Phosphatidylinositol 4,5-bisphosphate 3-kinase catalytic subunit beta isoform (Homo sapiens) (UniProt P42338); test: Inhibition of PI3Kbeta (unknown origin) transfected in human Rh30 cells assessed as reduction in AKT phosphorylation at Ser473 residue at 10XIC50 by western blot analysis; format: cell-based; outline: as §1
Sequence of Phosphatidylinositol 4,5-bisphosphate 3-kinase catalytic subunit beta isoform (Homo sapiens) (P42338 whole entry, looked up, canonical isoform): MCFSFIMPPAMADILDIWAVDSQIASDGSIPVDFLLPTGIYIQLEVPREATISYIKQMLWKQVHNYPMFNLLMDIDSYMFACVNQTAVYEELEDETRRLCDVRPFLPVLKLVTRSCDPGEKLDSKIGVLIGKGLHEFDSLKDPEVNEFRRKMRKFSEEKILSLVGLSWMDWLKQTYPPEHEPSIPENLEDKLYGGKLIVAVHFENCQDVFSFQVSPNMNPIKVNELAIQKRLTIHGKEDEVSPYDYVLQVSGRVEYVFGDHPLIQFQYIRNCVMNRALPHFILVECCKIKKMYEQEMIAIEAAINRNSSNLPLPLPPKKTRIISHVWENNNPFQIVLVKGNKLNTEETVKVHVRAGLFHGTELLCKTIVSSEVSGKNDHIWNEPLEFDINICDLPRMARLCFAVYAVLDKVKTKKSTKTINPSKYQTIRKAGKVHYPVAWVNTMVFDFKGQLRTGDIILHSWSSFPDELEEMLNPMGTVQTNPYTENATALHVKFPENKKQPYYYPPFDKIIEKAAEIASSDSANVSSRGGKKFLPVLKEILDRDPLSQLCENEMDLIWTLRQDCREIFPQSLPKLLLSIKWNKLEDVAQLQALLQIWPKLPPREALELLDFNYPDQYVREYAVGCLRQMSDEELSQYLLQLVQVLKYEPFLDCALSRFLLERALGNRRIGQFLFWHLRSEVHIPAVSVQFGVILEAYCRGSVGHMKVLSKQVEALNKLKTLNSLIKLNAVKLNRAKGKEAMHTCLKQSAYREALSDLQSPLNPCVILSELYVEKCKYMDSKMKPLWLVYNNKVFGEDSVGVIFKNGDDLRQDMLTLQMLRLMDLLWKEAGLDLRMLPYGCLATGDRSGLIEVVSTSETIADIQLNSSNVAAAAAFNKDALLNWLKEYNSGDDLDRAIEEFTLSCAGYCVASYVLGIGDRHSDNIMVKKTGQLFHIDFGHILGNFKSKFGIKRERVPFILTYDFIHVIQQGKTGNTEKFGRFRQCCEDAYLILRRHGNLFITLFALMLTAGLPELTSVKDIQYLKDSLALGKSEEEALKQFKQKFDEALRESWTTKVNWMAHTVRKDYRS

[24] = biological target: Voltage-gated inwardly rectifying potassium channel KCNH2 (Homo sapiens, UniProt Q12809); test: Inhibition of human ERG expressed in CHO cells at holding potential of -80 mV by patch clamp assay; format: cell-based
Outline: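 Patch clamp on CHO cells stably expressing hERG, at room temperature. External solution (mM): 145 NaCl, 5 KCl, 2 CaCl2, 1 MgCl2, 10 HEPES, 10 glucose, pH 7.4. Pipette solution: 140 KCl, 1 MgCl2, 0.1 CaCl2, 5 EGTA, 10 HEPES, pH 7.3. Pipettes 3–5 MΩ; peak hERG current amplitude measured.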

Sequence of Phosphatidylinositol 4,5-bisphosphate 3-kinase catalytic subunit delta isoform (Homo sapiens) (O00329 whole entry, canonical isoform): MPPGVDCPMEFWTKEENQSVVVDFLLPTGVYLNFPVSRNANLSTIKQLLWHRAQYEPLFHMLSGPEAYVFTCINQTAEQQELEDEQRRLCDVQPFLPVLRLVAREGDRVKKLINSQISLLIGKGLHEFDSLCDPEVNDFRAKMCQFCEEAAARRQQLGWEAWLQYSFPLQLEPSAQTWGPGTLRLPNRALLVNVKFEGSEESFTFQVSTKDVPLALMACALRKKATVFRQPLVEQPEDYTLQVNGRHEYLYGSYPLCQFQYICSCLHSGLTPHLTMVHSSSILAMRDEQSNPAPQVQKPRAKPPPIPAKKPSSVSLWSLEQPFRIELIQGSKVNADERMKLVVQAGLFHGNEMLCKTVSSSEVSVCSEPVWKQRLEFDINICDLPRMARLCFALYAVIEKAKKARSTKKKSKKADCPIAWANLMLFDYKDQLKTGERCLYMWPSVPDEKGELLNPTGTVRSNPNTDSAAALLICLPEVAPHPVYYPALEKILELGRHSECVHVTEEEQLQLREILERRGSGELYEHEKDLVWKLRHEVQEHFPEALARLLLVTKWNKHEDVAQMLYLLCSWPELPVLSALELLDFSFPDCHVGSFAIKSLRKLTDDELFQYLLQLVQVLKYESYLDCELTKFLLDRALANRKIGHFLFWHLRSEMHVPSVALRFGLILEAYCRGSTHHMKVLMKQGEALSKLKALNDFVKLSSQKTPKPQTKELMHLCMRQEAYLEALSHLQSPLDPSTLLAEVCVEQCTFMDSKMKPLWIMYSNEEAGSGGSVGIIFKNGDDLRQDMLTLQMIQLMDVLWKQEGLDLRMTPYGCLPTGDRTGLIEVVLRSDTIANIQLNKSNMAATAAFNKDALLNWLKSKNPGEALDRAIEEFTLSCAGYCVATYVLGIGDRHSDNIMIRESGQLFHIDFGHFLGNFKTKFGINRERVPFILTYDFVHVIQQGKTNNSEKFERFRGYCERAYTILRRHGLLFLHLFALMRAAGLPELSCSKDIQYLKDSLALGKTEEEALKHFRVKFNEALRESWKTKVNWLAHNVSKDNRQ

In the case of `COC(=O)Nc1cc(C(F)(F)F)c(-c2nc(N3CCOCC3)c3cc(CN4CCN(S(C)(=O)=O)CC4)cn3n2)cn1` [RISOVALISIB], the inhibition [1] is reported as “Active”, the half-life [2] is reported as 6.79 h and the inhibition [3] is reported as “Dose-dependent effect”. The inhibition [4] was “Dose-dependent effect”, the CLint scaled [5] was 16.9 mL/min/kg and the Activity [6] was “Non-Toxic”. It also gave a Ratio IC50 [7] of 101, an IC50 [8] of less than 1 µM and an IC50 [9] greater than 10 µM. The bioavailability [10] was 36.9%, the CLint scaled [11] was 39.5 mL/min/kg and the inhibition [12] was “Active”. For the same compound, the IC50 [13] was less than 1 µM, the AUC(0-inf) [14] was 2750 ng·h/mL and the inhibition [15] was “Active”. It also gave a half-life [16] of 1.46 h, an IC50 [17] of less than 1 µM and an IC50 [18] of 1 µM. It also gave a CLint scaled [19] of 21.6 mL/min/kg, a half-life [20] of 1.56 h and an IC50 [21] of 0.225 µM. For the same compound, the inhibition [22] was “Active”, the inhibition [23] was “Active” and the IC50 [24] was greater than 40 µM.

— ChEMBL document CHEMBL4732078 (Eur J Med Chem, 2021)
